Reference: ChEMBL document CHEMBL3045489, “Synthesis, fungicidal activity, and QSAR of a series of 2-dichlorophenyl-3-triazolylpropyl ethers” (J Agric Food Chem, 2000)
Values after ≈ are worked out from the molar mass of the structure shown. Active and inactive are the calls of the source. No cut-off for these calls is given here.

Tests used:
[1] = test system: Bipolaris maydis; experiment: Antifungal activity against Cochliobolus heterostrophus assessed as inhibition of radial growth on potato dextrose; format: functional, organism-based
How it was run: (§1)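 Radial growth inhibition on potato dextrose or Czapek agar across 100-0.1 mg L-1. ED50 calculated for each compound.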

[2] = test system: Pyrenophora teres; experiment: Antifungal activity against Pyrenophora teres assessed as inhibition of radial growth on potato dextrose; format: functional, organism-based
[3] = test system: Ustilago maydis; experiment: Antifungal activity against Ustilago maydis assessed as inhibition of radial growth on potato dextrose; format: functional, organism-based; details: Mycosarcoma maydis
[4] = test system: Oculimacula yallundae; experiment: Antifungal activity against Oculimacula yallundae assessed as inhibition of radial growth on potato dextrose; format: functional, organism-based; how it was run: as §1
[5] = test system: Podosphaera fuliginea; experiment: Fungicidal activity against Podosphaera fuliginea inoculated in […] placed in growth room after 24 hr incubation assessed as direct protection after 6 to 10 days; format: functional
[6] = test system: Uromyces appendiculatus; experiment: Fungicidal activity against Uromyces appendiculatus inoculated in Phaseolus vulgaris placed in growth room after 24 hr incubation assessed as direct protection after 6 to 10 days; format: functional
How it was run: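 Bean plants grown at 22 ± 1 °C, 80 ± 10% RH. Compound in acetone/water (1:4 v/v) with Tween 20 (0.4 mg mL-1) was sprayed on leaves until moist at 100 to 0.001 mg L-1. One day later leaves were inoculated with U. appendiculatus uredospores (1 × 10^5 spores mL-1), held 24 h at 22 ± 2 °C and 100% RH, then moved to the growth room. Scored at 6, 8 and 10 days as MIC.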

[7] = test system: Cercospora beticola; experiment: Antifungal activity against Cercospora beticola assessed as inhibition of radial growth on potato dextrose; format: functional, organism-based; how it was run: as §1
[8] = test system: Botrytis cinerea; experiment: Antifungal activity against Botryotinia fuckelianaassessed as inhibition of radial growth on potato dextrose; format: functional, organism-based; how it was run: as §1
[9] = test system: Fusarium graminearum; experiment: Antifungal activity against Fusarium graminearum assessed as inhibition of radial growth on potato dextrose; format: functional, organism-based; how it was run: as §1
[10] = test system: Podosphaera fuliginea; experiment: Fungicidal activity against Podosphaera fuliginea inoculated in […] placed in growth room after 24 hr incubation assessed as disease cure after 24 hr of inoculation; format: functional
[11] = target: T1, Lanosterol 14-alpha demethylase (Mycosarcoma maydis) (UniProt P49602); experiment: Inhibition of 14alpha-demethylase Ustilago maydis ATCC 14826 assessed as reduction in ergosta-5,7-dien-3-ol
T1 sequence (whole entry): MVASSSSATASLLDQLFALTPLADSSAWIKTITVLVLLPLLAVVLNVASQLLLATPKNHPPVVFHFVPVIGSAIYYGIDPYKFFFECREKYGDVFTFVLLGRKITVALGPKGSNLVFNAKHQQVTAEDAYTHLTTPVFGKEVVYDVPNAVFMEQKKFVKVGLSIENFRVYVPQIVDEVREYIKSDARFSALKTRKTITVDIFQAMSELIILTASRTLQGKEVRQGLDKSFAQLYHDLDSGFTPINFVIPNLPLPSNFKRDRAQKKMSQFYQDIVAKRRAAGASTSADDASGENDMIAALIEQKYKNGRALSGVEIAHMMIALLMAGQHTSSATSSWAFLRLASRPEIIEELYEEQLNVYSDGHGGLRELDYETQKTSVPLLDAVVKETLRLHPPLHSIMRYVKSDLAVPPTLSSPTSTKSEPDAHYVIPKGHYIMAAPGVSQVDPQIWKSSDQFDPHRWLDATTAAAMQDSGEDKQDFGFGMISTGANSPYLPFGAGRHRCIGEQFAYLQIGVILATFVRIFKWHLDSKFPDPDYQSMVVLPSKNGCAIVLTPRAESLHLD
How it was run: (§2)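 Actively growing broth cultures of U. maydis ATCC 14826 were incubated 18 h with increasing compound concentrations. Sterols were then extracted and analysed, and 14α-demethyl and 14α-methyl sterols quantified.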

[12] = target: T1, Lanosterol 14-alpha demethylase (Mycosarcoma maydis); experiment: Inhibition of 14alpha-demethylase Ustilago maydis ATCC 14826 assessed as reduction in ergosterol; how it was run: as §2
[13] = target: T2, Lanosterol 14-alpha demethylase (Mycosarcoma maydis, UniProt P49602); experiment: Inhibition of 14alpha-demethylase Ustilago maydis ATCC 14826 assessed as reduction in 14alpha-methylfecosterol; details: read-out: I50 (converted); how it was run: as §2
T2 sequence (P49602 whole entry): T1 sequence (whole entry)

[14] = test system: Uromyces appendiculatus; experiment: Fungicidal activity against Uromyces appendiculatus inoculated in Phaseolus vulgaris placed in growth room after 24 hr incubation assessed as disease cure after 24 hr of inoculation; format: functional
How it was run: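 Bean rust curative test with the same plants, spray formulation (acetone/water 1:4 with Tween 20), 100 to 0.001 mg L-1 range and U. appendiculatus inoculum (1 × 10^5 spores mL-1). Compound applied 24 h after inoculation. Read-out expressed as MIC.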

C=C(Cn1cncn1)c1ccc(Cl)cc1Cl
EC50 [1]: 0.4 µg/mL (≈ 1.57 µM)
EC50 [2]: 0.9 µg/mL (≈ 3.54 µM)
EC50 [3]: 0.8 µg/mL (≈ 3.15 µM)
EC50 [4]: 0.45 µg/mL (≈ 1.77 µM)
MIC [5]: 8 µg/mL (≈ 31.5 µM)
MIC [6]: 150 µg/mL (≈ 590 µM)
EC50 [7]: 0.6 µg/mL (≈ 2.36 µM)
EC50 [8]: 4.5 µg/mL (≈ 17.7 µM)
EC50 [9]: 2.9 µg/mL (≈ 11.4 µM)
MIC [10]: 1 µg/mL (≈ 3.94 µM)

Clc1ccc([C@@H](COCc2ccccc2)Cn2cncn2)c(Cl)c1
EC50 [1]: 0.25 µg/mL (≈ 0.69 µM)
EC50 [2]: 0.35 µg/mL (≈ 0.966 µM)
EC50 [3]: 0.09 µg/mL (≈ 0.248 µM)
EC50 [4]: 0.6 µg/mL (≈ 1.66 µM)
MIC [5]: 100 µg/mL (≈ 276 µM)
MIC [6]: 50 µg/mL (≈ 138 µM)
EC50 [7]: 0.18 µg/mL (≈ 0.497 µM)
EC50 [8]: 1.3 µg/mL (≈ 3.59 µM)
EC50 [9]: 13 µg/mL (≈ 35.9 µM)

Clc1ccc([C@H](COCc2ccccc2)Cn2cncn2)c(Cl)c1
EC50 [1]: 0.25 µg/mL (≈ 0.69 µM)
EC50 [2]: 0.5 µg/mL (≈ 1.38 µM)
EC50 [3]: < 0.1 µg/mL
EC50 [4]: 0.41 µg/mL (≈ 1.13 µM)
MIC [5]: 80 µg/mL (≈ 221 µM)
MIC [6]: 50 µg/mL (≈ 138 µM)
EC50 [7]: 0.16 µg/mL (≈ 0.442 µM)
EC50 [8]: 3 µg/mL (≈ 8.28 µM)
EC50 [9]: 18 µg/mL (≈ 49.7 µM)

C=CCOC[C@@H](Cn1cncn1)c1ccc(Cl)cc1Cl
EC50 [1]: 0.18 µg/mL (≈ 0.577 µM)
EC50 [2]: 1.5 µg/mL (≈ 4.8 µM)
EC50 [3]: 0.09 µg/mL (≈ 0.288 µM)
EC50 [4]: 0.28 µg/mL (≈ 0.897 µM)
MIC [5]: 90 µg/mL (≈ 288 µM)
inhibition [11]: Active
MIC [6]: 25 µg/mL (≈ 80.1 µM)
inhibition [12]: Active
EC50 [7]: < 0.1 µg/mL
EC50 [8]: 1.5 µg/mL (≈ 4.8 µM)
EC50 [9]: 10 µg/mL (≈ 32 µM)
IC50 [13]: 897 nM

C=CCOC[C@H](Cn1cncn1)c1ccc(Cl)cc1Cl
EC50 [1]: 0.2 µg/mL (≈ 0.641 µM)
EC50 [2]: 0.8 µg/mL (≈ 2.56 µM)
EC50 [3]: 0.22 µg/mL (≈ 0.705 µM)
EC50 [4]: 0.4 µg/mL (≈ 1.28 µM)
MIC [5]: 100 µg/mL (≈ 320 µM)
inhibition [11]: Active
MIC [6]: 100 µg/mL (≈ 320 µM)
inhibition [12]: Active
EC50 [7]: 0.25 µg/mL (≈ 0.801 µM)
EC50 [8]: 3 µg/mL (≈ 9.61 µM)
EC50 [9]: 8.5 µg/mL (≈ 27.2 µM)
IC50 [13]: 1990 nM

C#CCOCC(Cn1cncn1)c1ccc(Cl)cc1Cl (stereo unspecified)
EC50 [2]: 1.4 µg/mL (≈ 4.51 µM)
EC50 [3]: 0.5 µg/mL (≈ 1.61 µM)
EC50 [4]: 0.5 µg/mL (≈ 1.61 µM)
MIC [6]: > 100 µg/mL
EC50 [7]: 0.3 µg/mL (≈ 0.967 µM)
EC50 [8]: 3.6 µg/mL (≈ 11.6 µM)
EC50 [9]: 25 µg/mL (≈ 80.6 µM)

OCCCOCC(Cn1cncn1)c1ccc(Cl)cc1Cl (racemic)
EC50 [1]: 1.3 µg/mL (≈ 3.94 µM)
EC50 [2]: 8 µg/mL (≈ 24.2 µM)
EC50 [3]: 1 µg/mL (≈ 3.03 µM)
EC50 [4]: 2.5 µg/mL (≈ 7.57 µM)
MIC [5]: > 100 µg/mL
MIC [6]: > 200 µg/mL
EC50 [7]: 1.7 µg/mL (≈ 5.15 µM)
EC50 [8]: 70 µg/mL (≈ 212 µM)
EC50 [9]: 75 µg/mL (≈ 227 µM)

Clc1ccc(C(COCc2ccccc2)Cn2cncn2)c(Cl)c1 (racemic)
EC50 [1]: 0.18 µg/mL (≈ 0.497 µM)
EC50 [2]: 0.7 µg/mL (≈ 1.93 µM)
EC50 [3]: 0.14 µg/mL (≈ 0.386 µM)
EC50 [4]: 0.35 µg/mL (≈ 0.966 µM)
MIC [5]: 50 µg/mL (≈ 138 µM)
MIC [6]: 30 µg/mL (≈ 82.8 µM)
EC50 [7]: 0.2 µg/mL (≈ 0.552 µM)
EC50 [8]: 1.6 µg/mL (≈ 4.42 µM)
EC50 [9]: 5 µg/mL (≈ 13.8 µM)
MIC [14]: 35 µg/mL (≈ 96.6 µM)

O=[N+]([O-])c1ccc(COCC(Cn2cncn2)c2ccc(Cl)cc2Cl)cc1 (racemic)
EC50 [1]: 0.15 µg/mL (≈ 0.368 µM)
EC50 [2]: 0.75 µg/mL (≈ 1.84 µM)
EC50 [3]: 0.08 µg/mL (≈ 0.196 µM)
EC50 [4]: 0.18 µg/mL (≈ 0.442 µM)
MIC [5]: 10 µg/mL (≈ 24.6 µM)
MIC [6]: 43 µg/mL (≈ 106 µM)
EC50 [7]: 0.09 µg/mL (≈ 0.221 µM)
EC50 [8]: 2.8 µg/mL (≈ 6.88 µM)
EC50 [9]: > 200 µg/mL

COc1ccc(COCC(Cn2cncn2)c2ccc(Cl)cc2Cl)cc1 (racemic)
EC50 [1]: 0.15 µg/mL (≈ 0.382 µM)
EC50 [2]: 0.45 µg/mL (≈ 1.15 µM)
EC50 [3]: 0.07 µg/mL (≈ 0.178 µM)
EC50 [4]: 0.35 µg/mL (≈ 0.892 µM)
MIC [5]: 35 µg/mL (≈ 89.2 µM)
MIC [6]: 30 µg/mL (≈ 76.5 µM)
EC50 [7]: 0.1 µg/mL (≈ 0.255 µM)
EC50 [8]: 1 µg/mL (≈ 2.55 µM)
EC50 [9]: 10 µg/mL (≈ 25.5 µM)
MIC [14]: 12 µg/mL (≈ 30.6 µM)

CC(C)(C)c1ccc(COCC(Cn2cncn2)c2ccc(Cl)cc2Cl)cc1 (racemic)
EC50 [1]: 0.4 µg/mL (≈ 0.956 µM)
EC50 [2]: 0.8 µg/mL (≈ 1.91 µM)
EC50 [3]: 0.1 µg/mL (≈ 0.239 µM)
EC50 [4]: 1.2 µg/mL (≈ 2.87 µM)
MIC [5]: 10 µg/mL (≈ 23.9 µM)
MIC [6]: 25 µg/mL (≈ 59.8 µM)
EC50 [7]: 0.28 µg/mL (≈ 0.669 µM)
EC50 [8]: 3.8 µg/mL (≈ 9.08 µM)
EC50 [9]: 6.5 µg/mL (≈ 15.5 µM)
MIC [10]: 10 µg/mL (≈ 23.9 µM)

Clc1ccc(COCC(Cn2cncn2)c2ccc(Cl)cc2Cl)c(Cl)c1 (racemic)
EC50 [1]: 0.28 µg/mL (≈ 0.649 µM)
EC50 [2]: 0.35 µg/mL (≈ 0.812 µM)
EC50 [3]: 0.09 µg/mL (≈ 0.209 µM)
EC50 [4]: 0.65 µg/mL (≈ 1.51 µM)
MIC [5]: 10 µg/mL (≈ 23.2 µM)
MIC [6]: 30 µg/mL (≈ 69.6 µM)
EC50 [7]: 0.18 µg/mL (≈ 0.417 µM)
EC50 [8]: 1 µg/mL (≈ 2.32 µM)
EC50 [9]: 12 µg/mL (≈ 27.8 µM)
